In ChEMBL document CHEMBL5653631, “A Potent and Selective ULK1 Inhibitor Suppresses Autophagy and Sensitizes Cancer Cells to Nutrient Stress” (iScience, 2018):

How the values were obtained:
[1] = target: Fibroblast growth factor receptor 2 (Homo sapiens) (UniProt P21802); test: Inhibition of human recombinant FGFR2 at 500 nM in presence of ATP by radiometric assay relative to control
[2] = target: Transcription initiation factor TFIID subunit 1-like (Homo sapiens) (UniProt Q8IZX4); test: Inhibition of human recombinant TAF1L at 500 nM related to control ULK1
[3] = target: Serine/threonine-protein kinase PAK 2 (Homo sapiens) (UniProt Q13177); test: Inhibition of human recombinant PAK2 at 500 nM related to control ULK1
[4] = target: eIF-2-alpha kinase GCN2 (Homo sapiens) (UniProt Q9P2K8); test: Inhibition of human recombinant GCN2 at 500 nM related to control ULK1
[5] = target: Serine/threonine-protein kinase PLK2 (Homo sapiens) (UniProt Q9NYY3); test: Inhibition of human recombinant PLK2 at 500 nM in presence of ATP by radiometric assay relative to control
[6] = target: Calcium/calmodulin-dependent protein kinase type 1 (Homo sapiens) (UniProt Q14012); test: Inhibition of human recombinant CaMK1a at 500 nM related to control ULK1
[7] = target: Ephrin type-A receptor 5 (Homo sapiens) (UniProt P54756); test: Inhibition of human recombinant EphA5 at 500 nM related to control ULK1
[8] = target: T1, TGF-beta receptor type-1 (Homo sapiens) (UniProt P36897); test: Inhibition of human recombinant TGFbR1 at 15 nM related to control ULK1
T1 sequence (whole entry): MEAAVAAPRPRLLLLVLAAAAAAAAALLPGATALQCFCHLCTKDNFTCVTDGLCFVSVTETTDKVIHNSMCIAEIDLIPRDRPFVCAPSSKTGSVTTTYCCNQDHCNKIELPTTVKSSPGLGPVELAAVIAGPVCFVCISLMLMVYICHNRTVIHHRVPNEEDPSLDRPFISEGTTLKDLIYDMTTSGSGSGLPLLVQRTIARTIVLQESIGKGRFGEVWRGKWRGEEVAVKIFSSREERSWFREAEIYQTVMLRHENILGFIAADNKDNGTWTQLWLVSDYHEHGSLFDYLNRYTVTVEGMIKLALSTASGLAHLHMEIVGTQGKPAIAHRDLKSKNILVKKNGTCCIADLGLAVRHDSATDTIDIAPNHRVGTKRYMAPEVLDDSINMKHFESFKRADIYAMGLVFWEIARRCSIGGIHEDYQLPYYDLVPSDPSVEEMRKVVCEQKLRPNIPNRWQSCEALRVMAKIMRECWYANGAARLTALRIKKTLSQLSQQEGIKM

[9] = target: Cyclin-dependent kinase 5 (Homo sapiens) (UniProt Q00535); test: Inhibition of human recombinant CDK5 at 15 nM related to control ULK1
[10] = target: Calcium/calmodulin-dependent protein kinase type II subunit delta (Homo sapiens) (UniProt Q13557); test: Inhibition of human recombinant CaMK2d at 15 nM related to control ULK1
[11] = target: MAP kinase-activated protein kinase 3 (Homo sapiens) (UniProt Q16644); test: Inhibition of human recombinant MAPKAPK3 at 15 nM related to control ULK1
[12] = target: T2, Mitogen-activated protein kinase kinase kinase 7 (Homo sapiens) (UniProt O43318); test: Inhibition of human recombinant TAK1 at 40 nM in presence of ATP by radiometric assay relative to control
T2 sequence (whole entry): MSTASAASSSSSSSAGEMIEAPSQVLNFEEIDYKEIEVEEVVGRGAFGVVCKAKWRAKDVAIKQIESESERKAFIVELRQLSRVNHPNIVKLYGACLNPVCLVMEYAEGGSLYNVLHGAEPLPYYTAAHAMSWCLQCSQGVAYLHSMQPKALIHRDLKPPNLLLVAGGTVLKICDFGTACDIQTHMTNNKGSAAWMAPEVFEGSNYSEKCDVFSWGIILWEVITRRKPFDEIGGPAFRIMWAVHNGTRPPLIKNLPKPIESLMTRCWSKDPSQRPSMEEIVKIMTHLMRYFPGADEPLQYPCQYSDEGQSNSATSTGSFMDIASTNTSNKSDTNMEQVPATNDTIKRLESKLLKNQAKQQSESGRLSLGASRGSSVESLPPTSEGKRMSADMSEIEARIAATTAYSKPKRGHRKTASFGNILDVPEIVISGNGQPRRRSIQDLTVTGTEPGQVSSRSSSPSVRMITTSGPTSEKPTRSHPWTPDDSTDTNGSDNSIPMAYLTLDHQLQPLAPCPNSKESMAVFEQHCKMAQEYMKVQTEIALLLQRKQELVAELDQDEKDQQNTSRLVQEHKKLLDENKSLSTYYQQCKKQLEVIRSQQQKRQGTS

[13] = target: 5'-AMP-activated protein kinase catalytic subunit alpha-1 (Homo sapiens) (UniProt Q13131); test: Inhibition of human recombinant AMPKa1 at 40 nM in presence of ATP by radiometric assay relative to control
Outline: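 Panel of 327 recombinant human kinases, each assayed in vitro by radiometric activity assay in duplicate at a single inhibitor concentration per compound, chosen with reference to its ULK1 inhibition. Activity remaining was expressed as percent of vehicle control, and percent inhibition was calculated as 100 minus percent activity remaining.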

[14] = target: T3, Serine/threonine-protein kinase Sgk1 (Homo sapiens) (UniProt O00141); test: Inhibition of human recombinant SGK1 at 40 nM in presence of ATP by radiometric assay relative to control
T3 sequence (whole entry): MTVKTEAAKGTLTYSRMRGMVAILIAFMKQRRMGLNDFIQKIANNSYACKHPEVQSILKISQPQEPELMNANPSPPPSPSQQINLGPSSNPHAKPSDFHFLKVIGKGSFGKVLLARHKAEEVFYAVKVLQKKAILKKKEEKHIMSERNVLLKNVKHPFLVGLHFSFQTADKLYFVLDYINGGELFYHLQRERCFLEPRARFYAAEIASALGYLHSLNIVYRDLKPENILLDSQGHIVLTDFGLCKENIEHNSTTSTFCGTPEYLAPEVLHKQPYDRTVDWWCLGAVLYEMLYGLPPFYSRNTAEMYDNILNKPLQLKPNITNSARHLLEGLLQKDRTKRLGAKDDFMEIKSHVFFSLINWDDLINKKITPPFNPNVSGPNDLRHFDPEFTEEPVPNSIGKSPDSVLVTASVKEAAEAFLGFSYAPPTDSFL

[15] = target: PAS domain-containing serine/threonine-protein kinase (Homo sapiens) (UniProt Q96RG2); test: Inhibition of human recombinant PASK at 40 nM in presence of ATP by radiometric assay relative to control
[16] = target: Ribosomal protein S6 kinase alpha-6 (Homo sapiens) (UniProt Q9UK32); test: Inhibition of human recombinant RSK4 at 40 nM related to control ULK1
[17] = target: Receptor-type tyrosine-protein kinase FLT3 (Homo sapiens) (UniProt P36888); test: Inhibition of human recombinant FLT3 at 40 nM related to control ULK1
[18] = target: Protein kinase C theta type (Homo sapiens) (UniProt Q04759); test: Inhibition of human recombinant PKCt at 40 nM in presence of ATP by radiometric assay relative to control
Chain of Protein kinase C theta type (Homo sapiens) (Q04759 whole entry, looked up): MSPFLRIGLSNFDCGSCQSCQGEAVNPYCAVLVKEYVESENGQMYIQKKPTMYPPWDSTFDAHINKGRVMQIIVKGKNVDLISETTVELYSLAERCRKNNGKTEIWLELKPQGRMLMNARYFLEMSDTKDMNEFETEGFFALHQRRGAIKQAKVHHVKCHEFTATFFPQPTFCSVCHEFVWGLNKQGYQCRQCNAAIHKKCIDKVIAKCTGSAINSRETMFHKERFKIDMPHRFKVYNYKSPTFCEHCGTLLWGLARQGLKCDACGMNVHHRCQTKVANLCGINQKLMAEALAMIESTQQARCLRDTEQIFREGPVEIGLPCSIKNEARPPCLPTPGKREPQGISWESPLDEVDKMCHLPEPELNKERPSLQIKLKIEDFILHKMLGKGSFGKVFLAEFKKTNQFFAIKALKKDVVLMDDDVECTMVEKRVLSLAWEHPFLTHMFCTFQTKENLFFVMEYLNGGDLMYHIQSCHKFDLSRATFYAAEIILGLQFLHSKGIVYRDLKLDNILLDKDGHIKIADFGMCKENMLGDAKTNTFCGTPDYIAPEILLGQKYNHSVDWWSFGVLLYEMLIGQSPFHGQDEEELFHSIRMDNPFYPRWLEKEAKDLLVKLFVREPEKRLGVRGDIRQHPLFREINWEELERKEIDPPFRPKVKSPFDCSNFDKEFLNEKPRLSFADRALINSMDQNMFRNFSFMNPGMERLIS

Chain of Receptor-type tyrosine-protein kinase FLT3 (Homo sapiens) (P36888 whole entry): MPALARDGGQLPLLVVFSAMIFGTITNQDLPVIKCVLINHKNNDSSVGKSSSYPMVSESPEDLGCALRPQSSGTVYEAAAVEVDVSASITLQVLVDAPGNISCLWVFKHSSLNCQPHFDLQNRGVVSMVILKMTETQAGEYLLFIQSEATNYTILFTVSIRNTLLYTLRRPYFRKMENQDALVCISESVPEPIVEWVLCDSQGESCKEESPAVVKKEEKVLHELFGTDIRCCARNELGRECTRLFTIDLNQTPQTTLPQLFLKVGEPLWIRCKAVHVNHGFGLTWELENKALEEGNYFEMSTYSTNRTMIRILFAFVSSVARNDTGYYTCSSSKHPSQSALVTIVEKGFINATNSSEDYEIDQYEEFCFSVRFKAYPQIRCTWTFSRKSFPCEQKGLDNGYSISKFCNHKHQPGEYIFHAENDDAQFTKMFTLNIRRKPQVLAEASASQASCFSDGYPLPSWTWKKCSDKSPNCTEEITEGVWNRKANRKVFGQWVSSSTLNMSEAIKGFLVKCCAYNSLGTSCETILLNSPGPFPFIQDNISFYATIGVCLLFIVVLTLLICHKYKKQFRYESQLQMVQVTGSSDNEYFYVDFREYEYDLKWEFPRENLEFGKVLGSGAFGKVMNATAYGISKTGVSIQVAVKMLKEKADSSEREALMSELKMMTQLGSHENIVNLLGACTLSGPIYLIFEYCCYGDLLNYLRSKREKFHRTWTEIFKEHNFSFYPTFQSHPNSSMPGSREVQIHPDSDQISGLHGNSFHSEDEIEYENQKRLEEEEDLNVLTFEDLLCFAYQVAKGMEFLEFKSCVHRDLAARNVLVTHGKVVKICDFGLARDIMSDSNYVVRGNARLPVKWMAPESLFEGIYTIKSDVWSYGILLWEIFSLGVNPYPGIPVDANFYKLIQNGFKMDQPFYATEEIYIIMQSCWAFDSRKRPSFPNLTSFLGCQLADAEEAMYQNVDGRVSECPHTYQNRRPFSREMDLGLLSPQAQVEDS
Chain of Calcium/calmodulin-dependent protein kinase type 1 (Homo sapiens) (Q14012 whole entry, looked up): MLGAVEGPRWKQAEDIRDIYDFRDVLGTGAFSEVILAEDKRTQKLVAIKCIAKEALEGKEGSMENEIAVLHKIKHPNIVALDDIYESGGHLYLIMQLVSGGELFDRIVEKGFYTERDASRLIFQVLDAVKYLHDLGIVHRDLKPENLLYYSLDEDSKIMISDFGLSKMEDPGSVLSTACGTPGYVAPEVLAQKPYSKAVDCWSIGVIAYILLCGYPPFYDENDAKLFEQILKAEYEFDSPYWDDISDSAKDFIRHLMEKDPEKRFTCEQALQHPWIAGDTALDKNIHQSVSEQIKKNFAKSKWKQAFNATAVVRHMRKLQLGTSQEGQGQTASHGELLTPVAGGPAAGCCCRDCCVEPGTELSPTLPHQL
Chain of 5'-AMP-activated protein kinase catalytic subunit alpha-1 (Homo sapiens) (Q13131 whole entry, looked up): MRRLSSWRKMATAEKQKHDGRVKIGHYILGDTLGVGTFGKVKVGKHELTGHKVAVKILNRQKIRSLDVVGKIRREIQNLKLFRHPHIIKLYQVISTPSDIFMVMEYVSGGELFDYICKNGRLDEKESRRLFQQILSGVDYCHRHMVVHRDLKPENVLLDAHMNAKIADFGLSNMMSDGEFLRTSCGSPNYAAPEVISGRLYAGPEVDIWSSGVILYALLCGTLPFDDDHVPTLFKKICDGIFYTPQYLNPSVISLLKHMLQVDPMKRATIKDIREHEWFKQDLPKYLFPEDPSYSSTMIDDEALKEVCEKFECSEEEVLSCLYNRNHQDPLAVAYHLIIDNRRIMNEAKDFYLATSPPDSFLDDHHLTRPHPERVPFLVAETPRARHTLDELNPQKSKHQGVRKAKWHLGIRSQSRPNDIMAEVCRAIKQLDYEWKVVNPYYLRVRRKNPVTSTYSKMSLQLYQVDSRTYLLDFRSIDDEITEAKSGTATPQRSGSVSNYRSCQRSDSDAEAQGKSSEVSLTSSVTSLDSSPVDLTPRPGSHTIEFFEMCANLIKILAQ
Chain of Cyclin-dependent kinase 5 (Homo sapiens) (Q00535 whole entry, looked up): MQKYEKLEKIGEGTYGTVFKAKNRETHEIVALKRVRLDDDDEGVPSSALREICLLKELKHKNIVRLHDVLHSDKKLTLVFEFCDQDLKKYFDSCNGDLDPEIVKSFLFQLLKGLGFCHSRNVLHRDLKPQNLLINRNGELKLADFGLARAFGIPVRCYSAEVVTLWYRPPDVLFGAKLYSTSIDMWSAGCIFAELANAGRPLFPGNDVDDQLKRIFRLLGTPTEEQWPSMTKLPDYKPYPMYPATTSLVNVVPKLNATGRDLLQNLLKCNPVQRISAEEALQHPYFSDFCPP
Chain of Transcription initiation factor TFIID subunit 1-like (Homo sapiens) (Q8IZX4 whole entry): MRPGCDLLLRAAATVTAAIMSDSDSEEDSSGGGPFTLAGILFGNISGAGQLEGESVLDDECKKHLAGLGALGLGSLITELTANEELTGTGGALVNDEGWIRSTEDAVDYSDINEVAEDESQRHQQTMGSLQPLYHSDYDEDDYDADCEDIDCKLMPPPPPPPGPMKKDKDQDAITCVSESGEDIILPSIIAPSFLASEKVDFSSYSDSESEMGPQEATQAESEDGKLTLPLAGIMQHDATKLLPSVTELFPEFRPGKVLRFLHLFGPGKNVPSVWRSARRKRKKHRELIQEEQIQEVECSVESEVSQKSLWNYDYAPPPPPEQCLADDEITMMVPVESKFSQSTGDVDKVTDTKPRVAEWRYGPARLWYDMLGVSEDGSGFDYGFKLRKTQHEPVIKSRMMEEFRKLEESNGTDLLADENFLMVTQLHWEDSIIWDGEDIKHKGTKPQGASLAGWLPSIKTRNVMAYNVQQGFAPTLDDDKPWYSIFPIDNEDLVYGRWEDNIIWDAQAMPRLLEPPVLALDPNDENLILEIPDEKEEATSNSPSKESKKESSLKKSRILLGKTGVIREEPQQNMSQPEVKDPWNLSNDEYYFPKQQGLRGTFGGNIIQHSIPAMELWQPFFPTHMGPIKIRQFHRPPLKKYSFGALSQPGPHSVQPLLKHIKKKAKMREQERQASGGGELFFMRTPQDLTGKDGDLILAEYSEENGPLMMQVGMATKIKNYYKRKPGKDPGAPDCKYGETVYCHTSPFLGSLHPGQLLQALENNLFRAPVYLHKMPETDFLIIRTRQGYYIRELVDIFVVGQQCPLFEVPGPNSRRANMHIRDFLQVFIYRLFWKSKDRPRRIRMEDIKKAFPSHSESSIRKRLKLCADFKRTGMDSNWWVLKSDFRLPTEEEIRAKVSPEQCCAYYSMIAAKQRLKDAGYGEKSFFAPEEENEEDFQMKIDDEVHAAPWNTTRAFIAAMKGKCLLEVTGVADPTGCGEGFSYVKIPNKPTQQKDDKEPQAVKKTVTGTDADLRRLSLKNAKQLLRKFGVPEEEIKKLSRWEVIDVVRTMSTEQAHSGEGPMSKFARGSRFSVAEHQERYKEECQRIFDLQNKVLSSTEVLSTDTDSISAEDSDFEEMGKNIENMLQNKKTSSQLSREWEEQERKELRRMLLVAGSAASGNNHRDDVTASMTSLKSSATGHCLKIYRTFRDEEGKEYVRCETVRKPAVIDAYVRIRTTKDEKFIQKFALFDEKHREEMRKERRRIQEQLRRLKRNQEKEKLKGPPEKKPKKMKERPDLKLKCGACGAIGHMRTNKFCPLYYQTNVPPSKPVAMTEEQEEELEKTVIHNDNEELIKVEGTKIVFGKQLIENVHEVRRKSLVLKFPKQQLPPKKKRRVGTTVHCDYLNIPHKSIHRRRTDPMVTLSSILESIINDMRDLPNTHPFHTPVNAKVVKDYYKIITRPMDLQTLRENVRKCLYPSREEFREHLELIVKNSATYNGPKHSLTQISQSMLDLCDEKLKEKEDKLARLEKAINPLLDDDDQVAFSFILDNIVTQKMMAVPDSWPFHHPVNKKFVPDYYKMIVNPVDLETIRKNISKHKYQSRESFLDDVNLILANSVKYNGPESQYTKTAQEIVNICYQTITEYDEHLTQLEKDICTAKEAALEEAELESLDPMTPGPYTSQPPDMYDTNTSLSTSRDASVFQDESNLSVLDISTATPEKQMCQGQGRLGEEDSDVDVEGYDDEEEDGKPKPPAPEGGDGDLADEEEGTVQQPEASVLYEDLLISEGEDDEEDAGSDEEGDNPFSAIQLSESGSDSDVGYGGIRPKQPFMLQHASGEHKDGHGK

An inhibition [1] of 21%, a fold change (FC) [2] of 0 and a fold change (FC) [3] of 0.19 were found for CNC(=O)c1ccccc1Oc1nc(Nc2cc(OC)c(OC)c(OC)c2)ncc1Br in this work. For the same compound, the fold change (FC) [4] was 0.03, the inhibition [5] was 4% and the fold change (FC) [6] was 0. The fold change (FC) [7] was 0.26.
A fold change (FC) [8] of 0.05, a fold change (FC) [9] of 0.26 and a fold change (FC) [10] of 0.23 were found for CC(C)[C@H](NC(=O)c1cc(-c2cnn3cc(-c4ccc(OCCN5CCCCC5)cc4)cnc23)cs1)C(F)(F)F in this work. It also gave a fold change (FC) [11] of 0.
An inhibition [12] of 0%, an inhibition [13] of 8% and an inhibition [14] of 7% were found for O=C(N[C@@H](C1CC1)C(F)(F)F)c1cc(-c2cnn3cc(-c4ccc(F)cc4)cnc23)cs1 in this work. It also gave an inhibition [15] of 12%, a fold change (FC) [16] of 0 and a fold change (FC) [17] of 0.26. For the same compound, the inhibition [18] was 0%.
